Common to all, as to assay type: functional, cell-based
Assay [1] has as its system MGC-803. Nature of the assay: Cytotoxicity against human MGC803 cells after 24 hrs by SRB assay. The settings on record: for pIC50: MGC-803, 24 h. In a few lines:
(§1)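 Cytotoxicity against the tumor cell lines was read out by the SRB method, with adriamycin run as the positive control.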
For orientation: Sulforhodamine B stains cellular protein and so reports cell mass.

Assay [2] deals with K562. Nature of the assay: Cytotoxicity against human K562 cells after 72 hrs by MTT assay. The note with it: for pIC50: K562, 72 h. (In general: Tetrazolium assays rely on reduction of a dye to a coloured formazan, in cell work by metabolically active cells.)
Assay [3] concerns A549. In words: Cytotoxicity against human A549 cells after 24 hrs by SRB assay. The note with it: for pIC50: A549, 24 h. In a few lines:
as §1

Assay [4] concerns HCT-116. Nature of the assay: Cytotoxicity against human HCT116 cells after 72 hrs by MTT assay. The note with it: for pIC50: HCT-116, 72 h.
The subject of assay [5] is HL-60. Nature of the assay: Cytotoxicity against human HL60 cells after 72 hrs by MTT assay. The note with it: for pIC50: HL-60, 72 h.

Our source for the IC50 and Activity values is ChEMBL document CHEMBL3102766, “Thiodiketopiperazines from the marine-derived fungus Phoma sp. OUCMDZ-1847” (J Nat Prod, 2014).

pIC50: −log10 of the molar value. Active and inactive are the calls of the source. The rule behind the calls is not given here.

For the compound `O=C1C=C[C@H](O)[C@@H]2[C@@H]1C[C@@]13SS[C@]4(C[C@H]5C(=O)C=C[C@H](O)[C@H]5N4C1=O)C(=O)N23`, the pIC50 (as a rule, the negative decadic logarithm of the IC50, by convention in mol/L) is 5.28 in assay [1]; 5.34 in assay [2]; less than 5.00 in assay [3]; less than 5.00 in assay [4]; 5.80 in assay [5].
Turning to `O=C1C[C@H]2SS[C@@]34C[C@@H]1[C@@H]([C@H]2O)N3C(=O)[C@@]12C[C@H]3C(=O)C[C@@H](S1)[C@H](O)[C@H]3N2C4=O`, the result in assay [1], in assay [2], in assay [3], in assay [4] and in assay [5] was inactive.
In the case of `O=C1C[C@@H]2S[C@@]34C[C@@H]1[C@@H]([C@H]2O)N3C(=O)[C@@]12C[C@H]3C(=O)C[C@H](S1)[C@H](O)[C@H]3N2C4=O`, the result in assay [1], in assay [2], in assay [3], in assay [4] and in assay [5] was inactive.
As for `O=C1C[C@@H]2SS[C@@]34C[C@@H]1[C@@H]([C@H]2O)N3C(=O)[C@@]12C[C@H]3C(=O)C[C@H](SS1)[C@H](O)[C@H]3N2C4=O`, the outcome in assay [1], in assay [2], in assay [3], in assay [4] and in assay [5] was inactive.
Consider `CS[C@@]12C[C@@H]3C(=O)C=C[C@H](O)[C@H]3N1C(=O)[C@]1(SC)C[C@@H]3C(=O)C=C[C@H](O)[C@H]3N1C2=O`, for which the pIC50 was 5.38 in assay [1]; less than 5.00 in assay [2]; less than 5.00 in assay [3]; 5.40 in assay [4]; 5.46 in assay [5].
For `O=C1C=C[C@H](O)[C@@H]2[C@@H]1C[C@@]13SS[C@]4(C[C@H]5C(=O)C[C@H](O)[C@H](O)[C@H]5N4C1=O)C(=O)N23`, the pIC50 in assay [1] is 5.47; in assay [2], less than 5.00; in assay [3], less than 5.00; in assay [4] it was 5.15; in assay [5], 5.46.
Regarding `O=C1C[C@H]2S[C@@]34C[C@@H]1[C@@H]([C@H]2O)N3C(=O)[C@@]12C[C@H]3C(=O)[C@@H](S1)[C@H](O)[C@H](O)[C@H]3N2C4=O`, the result in assay [1], in assay [2], in assay [3], in assay [4] and in assay [5] was inactive.
With `O=C1C[C@H](O)[C@H](O)[C@@H]2[C@H]1C[C@@]13SS[C@]4(C[C@H]5C(=O)C[C@H](O)[C@H](O)[C@H]5N4C1=O)C(=O)N23`, the outcome in assay [1], in assay [2], in assay [3], in assay [4] and in assay [5] was inactive.
Regarding `O=C1N2[C@H]3[C@H](C[C@]24SS[C@]12C[C@H]1[C@@H]([C@@H](O)CC[C@@H]1O)N2C4=O)[C@@H](O)CC[C@@H]3O`, the result in assay [1], in assay [2], in assay [3], in assay [4] and in assay [5] was inactive.
For the compound `O=C1C[C@@H]2SS[C@@]34C[C@@H]1[C@@H]([C@H]2O)N3C(=O)[C@@]12C[C@H]3C(=O)[C@H](S1)[C@H](O)[C@H](O)[C@H]3N2C4=O`, the outcome in assay [1], in assay [2], in assay [3], in assay [4] and in assay [5] was inactive.
On to `CS[C@@]1(Cc2ccccc2)NC(=O)[C@]2(SC)CC3=CC=C[C@H](O)[C@H]3N2C1=O`, for which the pIC50 was 5.07 in assay [1]; less than 5.00 in assay [2]; less than 5.00 in assay [3]; less than 5.00 in assay [4]; less than 5.00 in assay [5].
With `COc1cccc2c1C(=O)c1c(O)c3c(c(O)c1C2=O)C[C@@](O)(C(=O)CO)C[C@@H]3O[C@H]1C[C@H](N)[C@H](O)[C@H](C)O1` [DOXORUBICIN], the negative-log IC50 (pIC50) in assay [1] was 6.77; in assay [3], 6.80.
As for `CS[C@@]12CC3=CC=C[C@H](O)[C@H]3N1C(=O)/C(=C/c1ccccc1)NC2=O`, the result in assay [1], in assay [2], in assay [3], in assay [4] and in assay [5] was inactive.
Turning to `O=C1C=C[C@H](O)[C@@H]2[C@@H]1C[C@@]13SS[C@]4(C[C@@H]5C(=O)C=C[C@H](O)[C@H]5N4C1=O)C(=O)N23` [EPICORAZINE A], the pIC50 in assay [1] is 5.57; in assay [2] it was 5.82; in assay [3] it was 5.64; in assay [4], 6.48; in assay [5], 7.30.
